Assay results from paper PMC3755765 (ChemMedChem, 2013).
In brackets after ≈: the same amount, converted by molar mass. Several values for one entry are separate records, joined by “and”; a condition that tells them apart may be missing. Equal entries are not always repeated. Entries after “also recorded” stand apart in the source; their conditions may differ. Where two headings read alike, the source gives them in different places.

Experiments:
T. gondii tachyzoites = test: Parasite tissue culture assay: inhibition of T. gondii tachyzoites in HFF; assay type: cell-based, Toxoplasma gondii; settings: for MIC50 / IC50: Toxoplasma gondii; for Activity in the parasite-based assay: T. gondii tachyzoites
TgENR = target: T1, TgENR (Toxoplasma gondii, UniProt Q6UCJ9); test: TgENR enzyme assay; assay type: biochemical; settings: for inhibition at 1 µM: read-out: Cpd. conc. [1 μM]/% Inh.: percentage of inhibition of TgENR; for Activity in the enzyme-based assay: purified TgENR
T1 sequence (Q6UCJ9 28-417): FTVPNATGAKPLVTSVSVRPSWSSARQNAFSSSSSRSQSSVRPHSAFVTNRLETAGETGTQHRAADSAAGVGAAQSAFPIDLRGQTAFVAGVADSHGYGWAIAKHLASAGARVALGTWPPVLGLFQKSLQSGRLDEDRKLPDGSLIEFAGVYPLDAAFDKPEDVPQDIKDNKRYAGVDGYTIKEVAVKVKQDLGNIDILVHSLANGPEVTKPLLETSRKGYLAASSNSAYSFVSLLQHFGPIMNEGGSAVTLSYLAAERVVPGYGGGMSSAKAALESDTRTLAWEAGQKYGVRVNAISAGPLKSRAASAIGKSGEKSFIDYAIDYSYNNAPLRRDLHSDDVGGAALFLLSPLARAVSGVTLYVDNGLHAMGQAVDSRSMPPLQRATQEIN

T. gondii = T. gondii mouse infection model; assay type: in vivo; settings: mice; for Effect on parasite burden compared to triclosan (Xenogen camera images): 10mg/ml; for Effect on parasite growth in vivo: 50mg/kg (results not shown)
[1] = Intrinsic clearance in human cryopreserved hepatocytes; assay type: in vitro ADME; settings: human
[2] = tested on: human cryopreserved hepatocytes; test: as above; assay type: in vitro ADME
[3] = Intrinsic clearance in human liver microsomes; assay type: in vitro ADME
Toxicity in mice = assay type: in vivo
[4] = Experimental Caco-2 permeability; settings: human, Caco-2
[5] = tested on: Human Foreskin Fibroblasts (HFF); test: Toxicity for host cells; settings: for Parasite tissue culture assay HFF (HFF toxicity): human foreskin fibroblasts, highest concentration tested 10 μM
[6] = tested on: P. falciparum strain D6 (CDC/Sierra Leone); test: Malaria SYBR Green I-based fluorescence assay, strain D6; assay type: cell-based; settings: Plasmodium falciparum, D6, 72 h, read-out: SYBR Green D6 IC50
Outline: (§1)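 Late-ring or early-trophozoite parasites at 0.3% starting parasitemia and 2% hematocrit were added to plates predosed with quadruplicate 12-point two-fold dilutions in DMSO (final […]), with mefloquine as reference. Plates were incubated 72 h at 37°C under 5% CO2/5% O2/90% N2, lysed with Tris/EDTA/Triton X/saponin buffer with SYBR Green I (final 10x), kept dark 24 h at RT, and read as RFU. A chloroquine batch control at 2000 ng/ml validated each run.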

[7] = tested on: P. falciparum strain TM91C235 (WRAIR, Thailand, chloroquine resistant); test: Malaria SYBR Green I-based fluorescence assay, strain TM91C235; assay type: cell-based; settings: Plasmodium falciparum, 72 h, read-out: SYBR Green C235 IC50
Outline: as §1

Caco-2 = test: Experimental Caco-2 permeability; settings: experimental, Contract Research Organization
in vitro = settings: human, Caco-2
[8] = 72 h, read-out: Parasite tissue culture assay MIC50
[9] = 75 mg/kg, day 5 after infection, 75 mg/kg

| SMILES | MIC50 (T. gondii tachyzoites; [8]) | inhibition at 1 µM (TgENR) | Effect on parasite burden in vivo (T. gondii; 10 mg/kg) | Parasite tissue culture assay HFF (HFF toxicity) [5] | Activity in the parasite-based assay (T. gondii tachyzoites) | Activity in the enzyme-based assay (TgENR) | IC50 [6] | IC50 [7] | further results |
| --- | --- | --- | --- | --- | --- | --- | --- | --- | --- |
| Oc1cc(Cl)ccc1Oc1ccc(Cn2ccnn2)cc1Cl [Compound 16c, 5-Chloro-2-[2-chloro-4-[(1H-1,2,3-triazol-1-yl)methyl]phenoxy]phenol] | 0.25 µM (≈ 0.084 µg/mL) | 91% | neither of those analogs reduced the parasite burden; also recorded: no effect | >10 µM | – | – | – | – | IC50 (T. gondii tachyzoites; read-out: IC50 (MIC50) against Toxoplasma gondii tachyzoites): 0.25 µM; Effect on parasite burden compared to triclosan (Xenogen camera images) (T. gondii): reduced effect; Effect on parasite growth in vivo (T. gondii): not evident; Effect on parasite burden in vivo (T. gondii; [9]): protected the mice by decreasing parasite burden; also recorded: effective in reducing parasite burden; half-life [1]: 29 min; Compound left unmetabolized ([2]; after 60 min): 20%; Compound remained intact ([2]; after 120 min): 5%; half-life [3]: > 60 min; Toxicity in mice relative to triclosan (fold less toxic) (Toxicity in mice): 10 fold; Papp [4]: 263 nm/s; Toxicity to the host cells [5]: without apparent toxicity to the host cells |
| Cc1cc(CC(=O)NCc2ccc(Oc3ccc(Cl)cc3O)c(Cl)c2)on1 [Compound 37c, N-[3-Chloro-4-(4-chloro-2-hydroxyphenoxy)benzyl]-2-(3-methyl-1,2-oxazol-5-yl)acetamide] | > 10 µM | 96% | neither of those analogs reduced the parasite burden; also recorded: no effect | – | – | – | – | – | Effect on parasite burden compared to triclosan (Xenogen camera images) (T. gondii): reduced effect; Effect on parasite growth in vivo (T. gondii): not evident; Effect on parasite burden in vivo (T. gondii; [9]): protected the mice by decreasing parasite burden; also recorded: effective in reducing parasite burden; Toxicity in mice relative to triclosan (fold less toxic) (Toxicity in mice): 10 fold |
| Oc1cc(CNC2CCCCC2)ccc1Oc1ccc(Cl)cc1Cl [Compound 39b, 5-[(Cyclohexylamino)methyl]-2-(2,4-dichlorophenoxy)phenol] | 4 µM (≈ 1.47 µg/mL) | 34% | – | >10 µM | activity comparable to or better than that of triclosan | completely inactive | 30 nM and 0.0119 µg/mL | 80 nM and 0.0276 µg/mL | – |
| CCC(=O)c1ccc(Oc2ccc(Cl)cc2Cl)c(O)c1 [Compound 43a, 1-[4-(2,4-Dichlorophenoxy)-3-hydroxyphenyl]propan-1-one] | – | 85% | – | >10 µM | ineffective | only weak activity; also recorded: only weak inhibition | 2.75 µM and 0.857 µg/mL | > 2 mg/L | IC50 (T. gondii tachyzoites; [8]): > 10 µM |
| O=C(c1ccccc1)c1ccc(Oc2ccc(Cl)cc2Cl)c(O)c1 [Compound 43b, [4-(2,4-Dichlorophenoxy)-3-hydroxyphenyl](phenyl)methanone] | > 10 µM | 78% | – | >10 µM | ineffective | only weak activity; also recorded: only weak inhibition | > 2 mg/L | > 2 mg/L | IC50 (TgENR): 0.75 µM |
| Oc1cc(Cl)ccc1Oc1ccc(Cl)cc1Cl [Triclosan, triclosan, reference compound] | 3 µM (≈ 0.869 µg/mL) | 97% | effective; also recorded: demonstrated efficacy | > 10 µM | – | – | – | – | IC50 (T. gondii tachyzoites; [8]): 0.25 µM |
| COc1cc2c(c(OC)c1OC)-c1ccc(OC)c(=O)cc1[C@@H](NC(C)=O)CC2 [colchicines, reference compound] | – | – | – | – | – | – | – | – | Caco-2 permeability (Caco-2): 1 nm/s |
| CC(C)NCC(O)COc1cccc2ccccc12 (stereo not drawn) [propranolol] | – | – | – | – | – | – | – | – | Papp (in vitro): 511 nm/s |
